Screening data from PubChem BioAssay.
Jurkat NFkB inh: lowers PMA/ionomycin-induced NF-kB signal in Jurkat cells. inhibition, % at 4 µM. PMA/ionomycin-induced NF-kB luciferase reporter, luminescence. 330,000 tested, 0.53% active; in the data active = inhibition above about 50%
697 NFkB inh: inhibitors of the PMA/ionomycin-induced NF-kB reporter in 697 B cells. 697 B-cell NF-kB luciferase reporter, 16 h. inhibition, % at 4 µM. 330,000 tested, 0.33% active; in the data active = inhibition above about 35%
XBP1 UPR activ: activators of adaptive arm of unfolded protein response (XBP1); AID 463104; CHO-XBP1 luciferase reporter, IRE1-XBP1 UPR activation, luminescence; percent of tunicamycin response, DMSO as zero; activation, % at 20 µM; 330,000 tested, 0.33% active;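 active = versus positive control, 20 µM dose yields 30% or more activation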
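Material: IRE1-XBP1 luciferase reporter CHO line / Quantity: one thousand reporter cells per well / Buffer or medium: F12 with 10% serum / Compound: 20 µM single concentration, DMSO 1% / Times: 6 h treatment, 37 °C / Detection: Steady-Glo luciferase glow luminescence, 10 min after reagent addition / Benchmarks: tunicamycin high, DMSO low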
Gli-Sufu block: blocks Gli-Sufu signaling in a luciferase reporter | Sufu-KO-LIGHT fibroblasts, Gli luciferase reporter luminescence | inhibition, % at 5 µM | 340,000 tested, 0.74% active;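 active = inhibition above about 55%, limit read from the data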
UPR CHOP act: apoptotic UPR (CHOP) activation; CHO-CHOP luciferase reporter, luminescence; percent of tunicamycin response over DMSO baseline; activation, % at 10 µM; 330,000 tested, 0.34% active; AID 449763;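 active = at 10 µM dose, activation of 40% or more, normalized to positive control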
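Material: CHO-CHOP cells, stable luciferase reporter of PERK-eIF2a-CHOP signalling; quantity: 500 reporter cells seeded per well; buffer or medium: F12 medium containing 10% fetal bovine serum; compound: one dose, 10 µM in 0.5% DMSO; incubation: 6 h compound treatment, 37 °C; measured by: Steady-Glo luciferase luminescence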
CHOP inh: CHOP inhibition in unfolded protein response | inhibition, % at 10 µM | AID 2732 | CHO-K1 CHOP-promoter luciferase, tunicamycin-induced, 15-18 h | 220,000 tested, 3.8% active;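 active = compounds that reduced the stress-induced luciferase reporter signal by more than about 70% of percent inhibition, limit read from the data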
A number is an active result; i = inactive; nt = no result shown. A selection: hits, their analogues and other compounds. The true share with any hit is near 3.9%.

SMILES | Jurkat NFkB inh | 697 NFkB inh | XBP1 UPR activ | Gli-Sufu block | UPR CHOP act | CHOP inh
Cc1ccc(NC(=O)c2cc(N3C(=O)C=CC3=O)ccc2N2CCOCC2)cc1 | nt | nt | nt | i | nt | 109
O=C(N/N=C1\CCS(=O)(=O)c2ccc(F)cc21)c1ccc(O)cc1 | i | i | i | i | i | i
CC(C)(C)OC(=O)C[C@H]1C/C=C\C[C@H](CC(=O)N[C@H](CO)Cc2ccccc2)C(=O)N2CCC[C@H]2COC1=O | i | i | i | i | i | nt
O=C(CC1SC(=O)N(Cc2ccccc2)C1=O)Nc1nccs1 (centres undefined) | i | i | i | i | i | 87.3
O=C(c1cnn2c(C(F)F)cc(-c3ccccc3)nc12)N1CCc2ccccc21 | i | i | i | i | i | i
COC(=O)c1c(NC(=O)CSc2ncnc3[nH]ncc23)sc2c1CCC2 | i | i | i | i | i | 77
CCC1Sc2ccc(S(=O)(=O)N3CCN(c4ccccc4)CC3)cc2NC1=O (centres undefined) | i | i | i | i | i | nt
CC(=O)c1sc(NC(=O)COc2ccc(C(C)C)c(C)c2)nc1C | i | i | i | i | i | 77.4
COc1ccccc1-c1nc(C(=O)NCC2CCCO2)cc2c1[nH]c1ccccc12 (centres undefined) | i | i | i | i | i | nt
Cc1ccccc1NC(=O)N1CCNC(=O)C1CC(=O)Nc1cc(Cl)ccc1Cl (centres undefined) | i | i | i | i | i | nt
CCN1C(=O)[C@@H]2[C@@H](c3ccc(-c4ccc(F)cc4)cc3)N3CCCC[C@@]3(C(=O)OC)[C@@H]2C1=O | i | i | i | i | i | nt
O=c1[nH]c(-c2ccccc2)nc(-c2ccccc2)c1Cl | i | i | i | i | i | nt
O=C(Nc1ccc(F)c(Cl)c1)Nc1ccc(Cl)cn1 | i | i | i | i | i | 81.0
CCOc1ccc2[nH]c(=O)c(CN(Cc3cccs3)Cc3nnnn3C(C)(C)C)cc2c1 | i | i | i | i | i | 96
COc1cc([N+](=O)[O-])ccc1NC(=O)Nc1nc2c(s1)CCCC2 | i | i | i | i | i | 73.0
CCCCC[C@H]1CN(C2CCCCC2)C(=O)[C@@H]1CC(=O)NCc1ccccc1 | i | i | i | i | i | nt
O=C(N/N=C/c1cccc2ccccc12)c1ccncc1 | i | i | i | i | i | nt
CCc1nnc(NC(=O)c2cc(S(=O)(=O)N3CCOCC3)ccc2N2CCCCC2)s1 | nt | nt | nt | i | nt | 72
CC1(C)CC(=O)c2cnc(N3CCN(c4ccccc4)CC3)nc2C1 | i | i | i | i | i | 86.5
Cc1ccc(C(=O)Nc2cccc(S(=O)(=O)N3CCCCC3)c2)cc1[N+](=O)[O-] | i | i | i | i | i | nt
O=C(NNC1=Nc2cccc3cccc1c23)c1ccccc1Br | i | i | i | i | i | 90
COc1ccc(CN2CCCC(C(=O)Nc3cccc(-n4cccn4)c3)C2)cc1 (centres undefined) | i | i | i | i | i | nt
Cc1ccc(CCNC(=O)c2cc(S(=O)(=O)N3CCCC3)cn2C)cc1 | i | i | i | i | i | nt
CC(C)C[C@@H](CNCC(=O)[C@H](C)NC(=O)c1[nH]cnc1C(=O)N[C@@H](C)CN)NC(=O)c1nc[nH]c1C(=O)N[C@@H](CC(=O)O)C(=O)O | nt | nt | nt | i | nt | nt
CC(C)(C)c1ccccc1NC(=O)c1ccc2c(c1)SC1=NS(=O)(=O)CCN12 | i | i | i | i | i | i
SMILES | Jurkat NFkB inh | 697 NFkB inh | XBP1 UPR activ | Gli-Sufu block | UPR CHOP act | CHOP inh
Cc1cc(C(=O)N/N=C2\CCCc3ccccc32)c(C)o1 | i | i | i | i | i | i
Cc1oc(/N=C/c2ccc(Cl)cc2Cl)c(C#N)c1C | nt | nt | nt | i | nt | i
S=C(Nc1ccc(Cl)cc1)NC1CC2CCCC(C1)N2C1CC1 (centres undefined) | i | i | i | i | i | i
CCOc1cc(CNCCc2ccc(S(N)(=O)=O)cc2)cc(Cl)c1OCc1ccccc1 | i | i | i | i | i | 70
CNc1sc(C(=O)c2ccc(F)cc2)c(N)c1-c1nc2ccccc2s1 | i | i | i | i | i | 83.8
CCc1nnc(NC(=O)CSc2nnc3c(C)cc4c(C)ccc(C)c4n23)s1 | i | i | i | i | i | i
COc1ccccc1C(=O)NNC(=O)C1CC=CCC1 (centres undefined) | i | i | i | i | i | nt
CCc1ccc(S(=O)(=O)ON2C(=O)c3ccccc3C2=O)cc1 | i | i | i | i | i | 95
C/C(=N\NC(=O)c1nnn(-c2nonc2N)c1CN(C)c1ccccc1)c1ccccn1 | nt | nt | nt | 77.8 | nt | nt
O=C(Cn1nnc(-c2cccc(C(F)(F)F)c2)n1)NC(=O)NCc1ccco1 | i | i | i | i | i | 90
Nc1nc2c(nc(SCc3ccccc3Br)n2[C@@H]2O[C@H](CO)[C@@H](O)[C@H]2O)c(=O)[nH]1 | i | i | i | i | i | nt
COc1cccc(N2CCN(C(=O)c3ccccc3SCC(=O)NCc3ccco3)CC2)c1 | i | i | i | i | i | nt
O=C(NC1CC2CCCC(C1)N2Cc1ccccc1)c1ccc([N+](=O)[O-])cc1 (centres undefined) | i | i | i | i | i | nt
CC(=NNC(=S)SCc1ccccc1)c1ccccn1 | nt | nt | nt | 78 | nt | nt
O=C(CCN1N=C(c2ccccc2)CCC1=O)NCCCN1CCOCC1 | i | i | i | i | i | nt
O=C1C2C3C=CC(CC3)C2C(=O)N1/N=C/c1ccccc1O (centres undefined) | i | i | i | i | i | i
Cn1cnc2c(cnn2C)c1=O | nt | nt | nt | i | nt | nt
O=[N+]([O-])c1cccc(S(=O)(=O)Nc2nc3ccccc3nc2Nc2cccc(S(=O)(=O)N3CCCCC3)c2)c1 | nt | nt | nt | i | nt | 82
CC(C)CC(=O)Nc1cc2c3c(c1)C(C)C(=O)N3CCC2 (centres undefined) | i | i | i | i | i | nt
CCCCNC(=O)C(=O)N/N=C/c1cccc(Br)c1 | i | i | i | i | i | 71
Cc1cc(-n2c(SCC(=O)NCc3cccs3)nc3n[nH]c(C)c3c2=N)ccc1Cl | i | i | i | i | i | 81
C[n+]1cc(-c2ccccc2)n2c1CCCCC2 | i | i | i | i | i | i
C=CCNC(=O)N1CCCC(N2CCN(c3ccccc3OC)CC2)C1 (centres undefined) | i | i | i | i | i | nt
O=C(Oc1nsnc1N1CCOCC1)N1CCOCC1 | i | i | i | i | i | 71
N#Cc1nc(-c2ccc(F)cc2)oc1NCc1ccccc1 | i | i | i | i | i | 82
SMILES | Jurkat NFkB inh | 697 NFkB inh | XBP1 UPR activ | Gli-Sufu block | UPR CHOP act | CHOP inh
CCOC(=O)c1ccc(NS(=O)(=O)c2ccc(SC)cc2)cc1 | i | i | i | i | i | 78.0
COc1ccc(/C=N/NC(=O)c2nc(-c3ccccc3)cc(-c3ccccc3)n2)cc1 | i | i | i | i | i | i
OCC1(Cc2cccc(Cl)c2)CCCN(Cc2ccc(F)c(F)c2)C1 (centres undefined) | i | i | i | i | i | nt
Cc1ccccc1Cn1c(=O)n(-c2ccccc2)c(=O)c2ccc(C(=O)NCc3ccco3)cc21 | i | i | i | nt | i | 81.1
N#CC(C#N)=C(Nc1ccc(F)cc1)SCc1cccc(F)c1 | i | i | i | i | i | 85
C#CCn1cc(/C=N/NC(=O)COc2cccc3cccnc23)c2ccccc21 | i | i | i | i | i | 103.1
